Assay: Toxicity liver stage against HepG2, at 10uM
Type: cell-based
Parameters: test concentration 10 uM, cell line HepG2-A16-CD81EGFP
Conditions: human, HepG2-A16-CD81EGFP cells; read-out: INHIBITION
Outline: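 Uninfected HepG2-A16-CD81EGFP cells, 3 × 10^3 per well, 1536-well, plated on prespotted compound at 10 μM final, parasite-free screening media added to match infected plates; puromycin 10 μM positive, DMSO 0.5% negative; run in parallel with 48 h PbLuc assay at 37 °C, 5% CO2; viability by CellTiter-Glo luminescence, normalized to controls.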

## CCCOc1cc(C)c2c(c1C)C[C@H]([C@H](C)C(=O)O)CC2
  cytotoxicity at 10 µM: -4.19%

## c1cc(-c2nnc([C@H]3CCNC3)o2)ccn1
  cytotoxicity at 10 µM: 4.82%

## COc1ccc(C2CCCN2C(=O)c2cc(C(C)C)on2)cc1 (stereo not drawn)
  cytotoxicity at 10 µM: 0.462%

## O=C(N[C@H]1CCCC[C@@H]1O)c1ccc2nc(-c3ccccc3)[nH]c2c1
  cytotoxicity at 10 µM: 0.822%

## Cc1csc2cc(C(=O)NC3CCCC3)cnc12
  cytotoxicity at 10 µM: 3.13%

## O=c1n(Cc2ccc(C(F)(F)F)cc2)nc2ncccn12
  cytotoxicity at 10 µM: -4.06%

## CN(C)c1ncc(NC(=O)c2ccccc2C(F)(F)F)cn1
  cytotoxicity at 10 µM: -9.66%

## Cc1ccc(C(=O)N2C[C@H]3CNC[C@H]3C2)cn1
  cytotoxicity at 10 µM: -1.16%

## CC(C)CN1CCNC(=O)C12CCN(S(=O)(=O)c1ccc(F)cc1)CC2
  cytotoxicity at 10 µM: -3.16%

## CCn1cc2c(n1)C(COCC1CC1)CN(C(=O)c1ccco1)C2 (stereo not drawn)
  cytotoxicity at 10 µM: 17.6%

## CC(C)N1CCC2(CC1)CN(C)C(=O)C[C@H]2C(F)(F)F
  cytotoxicity at 10 µM: -160%

## Cc1nnn2c1COCC(CNC(=O)c1ccnnc1)C2 (stereo not drawn)
  cytotoxicity at 10 µM: -1.35%

## O=C(C1CCOC1)N1CCc2ncnc(-c3cccnc3)c2CC1 (stereo not drawn)
  cytotoxicity at 10 µM: -3.13%

## CN1C(=O)C(c2cccnc2)CC12CCN(C(=O)c1ccc[nH]1)CC2 (stereo not drawn)
  cytotoxicity at 10 µM: -0.19%

## O=C(NCC1CCN(C(=O)c2ccoc2)CC1)c1ccccc1Br
  cytotoxicity at 10 µM: -12.3%

## CC1CCN(C(=O)c2cnn3c(-c4ccco4)ccnc23)CC1
  cytotoxicity at 10 µM: 8.77%

## Cc1cccc(NC(=O)c2ccc(OCc3nnnn3C)cc2)n1
  cytotoxicity at 10 µM: -34.1%

## CN1CCCC1c1cncc(C(=O)NCC2CC2)n1 (stereo not drawn)
  cytotoxicity at 10 µM: -8.41%

## COCCNc1nnc(-c2ccc(C)nc2)s1
  cytotoxicity at 10 µM: -8.55%

## CN(C)c1cc(C2CCCN2C(=O)c2ccc(=O)n(C)c2)ccn1 (stereo not drawn)
  cytotoxicity at 10 µM: -23.9%

## CCN1CCOC(CNCc2cnc(N(CC)CC)s2)C1 (stereo not drawn)
  cytotoxicity at 10 µM: 0.598%

## COCc1ccccc1NC(=O)c1ccoc1
  cytotoxicity at 10 µM: -2.17%

## Cn1cc(NC(=O)N2CCCC2c2ccccn2)ccc1=O (stereo not drawn)
  cytotoxicity at 10 µM: -3.83%

## COC(=O)c1occc1Cn1cc(Br)cn1
  cytotoxicity at 10 µM: -5.63%

## N#Cc1ccc(SCCC(=O)Nc2ccc(CC(N)=O)cc2)cc1
  cytotoxicity at 10 µM: -5.25%

## CCN(CC)c1nc2sc(C(=O)N3CCNC(=O)C3)cc2s1
  cytotoxicity at 10 µM: -4.29%

## Cn1nc2c(cc1=O)CN(c1nc3ccccc3s1)CC2
  cytotoxicity at 10 µM: 2.89%

## Cc1nc(-c2nnc[nH]2)sc1C(=O)N1CCCC1c1cccs1 (stereo not drawn)
  cytotoxicity at 10 µM: 11.1%

## O=C(NCCN1CCOCC1)NCc1cccnc1-n1cccn1
  cytotoxicity at 10 µM: -2.22%

## CC(O)CC(C)(C)CNC(=O)Nc1cnn(-c2ccccc2F)c1 (stereo not drawn)
  cytotoxicity at 10 µM: -3.27%

## CNC(=O)c1cccc(NC(=O)NCc2ccc(SC)cc2)c1C
  cytotoxicity at 10 µM: -4.44%

## CCOc1ccc(NC(=O)NC2CCc3nc(C)nn3C2)cc1Cl (stereo not drawn)
  cytotoxicity at 10 µM: -3.81%

## Cc1ncc2c(n1)CN(CC(O)COc1ccc(C#N)cc1)CC2 (stereo not drawn)
  cytotoxicity at 10 µM: 7.45%

## COc1ccnc(NC(=O)c2cscn2)c1
  cytotoxicity at 10 µM: 9.72%

## CCC(=O)N1CSCC1C(=O)N(C)CCc1ccccc1 (stereo not drawn)
  cytotoxicity at 10 µM: 19.5%

## CSc1ccc(NC(=O)NCC(O)C(C)C)cc1F (stereo not drawn)
  cytotoxicity at 10 µM: 6.93%

## COCCN(C)C(=O)Nc1ccn(-c2cccc(C(F)(F)F)c2)n1
  cytotoxicity at 10 µM: -2.16%

## Cc1ccc(C(C)(O)CNC(=O)c2sccc2Br)o1 (stereo not drawn)
  cytotoxicity at 10 µM: 4.77%

## CCn1c(CN(C)C(=O)c2ccc(O)nc2)nc2ccccc21
  cytotoxicity at 10 µM: 10.2%

## O=C(CCCc1ccccn1)N1CCSC2(CCCCC2)C1
  cytotoxicity at 10 µM: -3.71%

## N#CC1C(=O)Nc2c(cnn2C2CCCC2)C12CCCCC2 (stereo not drawn)
  cytotoxicity at 10 µM: 8.46%

## CCc1nc2n(n1)CCCC2NC(=O)Nc1cccc(F)c1F (stereo not drawn)
  cytotoxicity at 10 µM: 2.39%

## O=S1(=O)CCCN1Cc1coc(-c2cccs2)n1
  cytotoxicity at 10 µM: 17.5%

## CCOc1ccc(CN2CCCC(c3nn(C)c(=O)n3CC)C2)cn1 (stereo not drawn)
  cytotoxicity at 10 µM: -2.85%

## Cc1c(C(=O)N2CCCC(O)(CN(C)C)CC2)c2cc(O)ccc2n1C (stereo not drawn)
  cytotoxicity at 10 µM: -119%

## COC(=O)c1cccc(-c2c[nH]c(C)n2)c1
  cytotoxicity at 10 µM: -0.734%

## Cn1nnnc1SCCNC(=O)C1CCN(C(=O)C2CCC2)CC1
  cytotoxicity at 10 µM: -3.22%

## CC(C)Nc1ccc(-c2ccnc3c2ccn3C)nn1
  cytotoxicity at 10 µM: -7.94%

## CCn1c(CN2CCCC2)nnc1C1CCN(Cc2ccccn2)CC1
  cytotoxicity at 10 µM: 3.11%

## O=C(NC1CC1)c1cccc(S(=O)(=O)NCCc2nc(C3CC3)no2)c1
  cytotoxicity at 10 µM: -0.714%

## Cc1ccc2[nH]c(CN(C)c3cc(CCN)nc(C)n3)nc2c1
  cytotoxicity at 10 µM: 0%

## O=S(=O)(N1CCOCC1)N1CCCCC1CCn1cccn1 (stereo not drawn)
  cytotoxicity at 10 µM: -0.302%

## Cc1nn(C)c(C)c1CN(Cc1cccn1-c1cccnc1)C(C)C
  cytotoxicity at 10 µM: -3.16%

## Cc1noc(C)c1CN1C[C@@H](C(=O)O)[C@H](c2ccccc2)C1
  cytotoxicity at 10 µM: -9.04%

## CCSc1ncc(-c2nccn2CCN(C)C)cn1
  cytotoxicity at 10 µM: 2.41%

## OCc1cn([C@@H]2c3ccccc3C3(CCNCC3)[C@H]2O)nn1
  cytotoxicity at 10 µM: -3.45%

## COc1ccccc1-c1ncc(CN2C[C@H](O)[C@@H](N3CCCC3)C2)s1
  cytotoxicity at 10 µM: -6.34%

## Cc1cccnc1CN(C)c1ncnc2[nH]ccc12
  cytotoxicity at 10 µM: 4.77%

## Cc1cnc(C(=O)N2CCc3c(nc(-c4ccncc4)[nH]c3=O)C2)cn1
  cytotoxicity at 10 µM: 8.62%

## C=C(C)COc1ccccc1NC(=O)N1CCCCC1CO (stereo not drawn)
  cytotoxicity at 10 µM: -8.06%

## CC(=O)C1(c2ccccc2)CCN(C(=O)CC2CNCCO2)CC1 (stereo not drawn)
  cytotoxicity at 10 µM: -4.46%

## CC(C)CS(=O)(=O)CC(=O)NC1CCCCNC1=O (stereo not drawn)
  cytotoxicity at 10 µM: -3.03%

## COc1cc(CNC(c2ccccc2)c2nccn2C)cc(OC)c1 (stereo not drawn)
  cytotoxicity at 10 µM: -6.69%

## Cc1ccc(CNC2CCCN(Cc3noc(C4CC4)n3)C2)s1 (stereo not drawn)
  cytotoxicity at 10 µM: -6.01%

## CC(C(=O)NCCOc1ccc2c(c1)CCC2)n1cncn1 (stereo not drawn)
  cytotoxicity at 10 µM: -1.58%

## OC(CN1CCC(c2ccn[nH]2)CC1)c1ccccc1F (stereo not drawn)
  cytotoxicity at 10 µM: -25.5%

## CC(=O)NCCNC(=O)c1cnc(-c2ccc(C)cc2C)s1
  cytotoxicity at 10 µM: -7.95%

## CNS(=O)(=O)c1ccc(CNC(=O)NCC2CCC2)cc1
  cytotoxicity at 10 µM: 6.26%

## O=C(Cc1ccc2c(c1)CCO2)N1CCCC(n2cccn2)C1 (stereo not drawn)
  cytotoxicity at 10 µM: 5.67%

## COc1ccc(C(=O)N(C)Cc2cc(C)on2)c(OC)c1
  cytotoxicity at 10 µM: -11.3%

## Cn1cnc2c(N3CCOCC3)nc(C3CCNCC3)cc21
  cytotoxicity at 10 µM: 2.98%

## CCOC(=O)[C@]12CCCN(Cc3ccsc3)C[C@H]1CN(CCOC)C2
  cytotoxicity at 10 µM: -127%

## CN(C)CCNC(=O)c1nc2c(o1)CN(C(=O)c1cccnc1)C2
  cytotoxicity at 10 µM: 0.109%

## Fc1cnc(N2CC3(CCN(CC4CC4)C3)C2)nc1
  cytotoxicity at 10 µM: -2.73%

## COCCN1CC[C@H]2CN(Cc3ccc(C)s3)C[C@@H]2C1=O
  cytotoxicity at 10 µM: -3.72%

## Cc1cccc(N2CCC3(CCCC(=O)N3)CC2)n1
  cytotoxicity at 10 µM: -3.8%

## CN(C)C(=O)CN1C[C@H]2CCN(c3ncccn3)CC[C@H]2S1(=O)=O
  cytotoxicity at 10 µM: 0.466%

## O=C(NCC1CC1)[C@@H]1C[C@@H]2OCCN[C@@H]2C1
  cytotoxicity at 10 µM: -131%

## CNC(=O)c1ccc2c(c1)C1(CCN(C(C)C)CC1)C(=O)N2
  cytotoxicity at 10 µM: 12.6%

## O=C([C@@H]1CC[C@@H]2[C@@H](CCN2Cc2cccs2)O1)N1CCCCO1
  cytotoxicity at 10 µM: -2.33%

## COCCN1C(=O)[C@@H]2CC[C@H]1CN(C(=O)Cc1ccc(O)c(Cl)c1)C2
  cytotoxicity at 10 µM: -4.26%

## Cc1noc(C)c1CN1C(=O)[C@@H]2CC[C@H]1CN(Cc1ncc[nH]1)C2
  cytotoxicity at 10 µM: 5.85%

## CNC(=O)c1cnc(C=Cc2ccc(O)c(OC)c2)s1
  cytotoxicity at 10 µM: 0.23%

Reference: ChEMBL document CHEMBL4513216, “Probing the Open Global Health Chemical Diversity Library for Multistage-Active Starting Points for Next-Generation Antimalarials” (ACS Infect Dis, 2020)
